Experimental data from ChEMBL document CHEMBL3526062, “Role of human UDP-glucuronosyltransferases in the biotransformation of the triazoloacridinone and imidazoacridinone antitumor agents C-1305 and C-1311: highly selective substrates for UGT1A10” (Drug Metab Dispos, 2012).

Assays:
Type in all cases: ADME
[1] = target: T1, UDP-glucuronosyltransferase 1A10 (Homo sapiens, UniProt Q9HAW8); assay: Drug metabolism assessed as human recombinant UGT1A10-mediated compound formation treated with C-1305 for 60 mins by ESI-MS/UV-vis spectroscopy in presence of 3 mM UDP-GlcUA; conditions: recombinant enzyme, 1 h
T1 sequence (Q9HAW8 whole entry): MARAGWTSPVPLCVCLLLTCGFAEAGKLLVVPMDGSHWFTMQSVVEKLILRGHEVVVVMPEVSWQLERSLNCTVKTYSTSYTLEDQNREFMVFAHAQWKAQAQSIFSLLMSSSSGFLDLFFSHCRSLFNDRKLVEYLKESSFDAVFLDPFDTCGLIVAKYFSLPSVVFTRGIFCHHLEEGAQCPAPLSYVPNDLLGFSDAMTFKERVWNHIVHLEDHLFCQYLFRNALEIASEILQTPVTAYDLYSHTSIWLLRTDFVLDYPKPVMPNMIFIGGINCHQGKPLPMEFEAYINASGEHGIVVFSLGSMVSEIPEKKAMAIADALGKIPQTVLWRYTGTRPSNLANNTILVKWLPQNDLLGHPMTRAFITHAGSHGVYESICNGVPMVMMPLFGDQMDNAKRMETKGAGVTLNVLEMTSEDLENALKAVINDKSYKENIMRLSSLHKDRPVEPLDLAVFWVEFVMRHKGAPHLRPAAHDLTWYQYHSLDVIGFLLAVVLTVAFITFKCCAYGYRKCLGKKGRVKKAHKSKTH
Summary of the method: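 His-tagged recombinant human UGT expressed in baculovirus-infected insect cells, levels normalized by anti-His Western blot; 5 μg membrane protein incubated 60 min at 37°C in […] pH 7.4, 5 mM MgCl2, 5 mM saccharolactone, 2% DMSO, substrate 100 or 200 μM; started with UDP-GlcUA; ethanol stop, centrifuged; supernatant by reversed-phase HPLC-UV/ESI-MS; glucuronide confirmed by β-glucuronidase hydrolysis; triplicate.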

[2] = target: T2, UDP-glucuronosyltransferase 1A9 (Homo sapiens, UniProt O60656); assay: Activity of human recombinant UGT1A9 expressed in baculovirus-infected Sf9 cells assessed as enzyme-mediated glucuronidation per mg protein at 300 uM after 60 mins by Michaelis-Menten equation in presence of 3 mM UDP-GlcUA; conditions: sf9, 1 h
T2 sequence (O60656 whole entry): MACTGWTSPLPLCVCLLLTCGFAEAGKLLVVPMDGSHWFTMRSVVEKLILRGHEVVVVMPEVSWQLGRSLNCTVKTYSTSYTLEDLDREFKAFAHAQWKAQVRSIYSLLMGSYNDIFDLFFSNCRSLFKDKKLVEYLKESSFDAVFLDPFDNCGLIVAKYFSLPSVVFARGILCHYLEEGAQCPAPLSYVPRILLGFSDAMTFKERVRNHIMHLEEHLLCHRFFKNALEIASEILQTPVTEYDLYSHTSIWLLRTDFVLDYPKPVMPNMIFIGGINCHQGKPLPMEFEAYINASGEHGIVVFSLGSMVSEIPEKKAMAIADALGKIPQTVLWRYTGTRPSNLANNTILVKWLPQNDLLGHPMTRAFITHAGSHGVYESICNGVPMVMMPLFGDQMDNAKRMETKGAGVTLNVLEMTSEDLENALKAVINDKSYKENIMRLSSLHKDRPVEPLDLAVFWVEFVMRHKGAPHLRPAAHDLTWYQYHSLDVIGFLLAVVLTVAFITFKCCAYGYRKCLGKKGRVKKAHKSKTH

[3] = target: T2, UDP-glucuronosyltransferase 1A9; assay: Drug metabolism assessed as human recombinant UGT1A9-mediated compound formation treated with C-1305 for 60 mins by ESI-MS/UV-vis spectroscopy in presence of 3 mM UDP-GlcUA; conditions: recombinant enzyme, 1 h
Summary of the method: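 Recombinant human UGT1A1 or UGT1A9 (5 μg protein), or single-donor human liver or intestinal microsomes (20 μg), incubated in Tris-HCl pH 7.4 with 5 mM MgCl2, 5 mM saccharolactone, 2% DMSO and 100 or 200 μM substrate. Started with UDP-GlcUA, 60 min at 37°C, in triplicate. Product identified by HPLC with positive-ion ESI-MS and UV/Vis spectra, and confirmed by β-glucuronidase hydrolysis.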

[4] = target: T2, UDP-glucuronosyltransferase 1A9; assay: Drug metabolism assessed as human recombinant UGT1A9-mediated compound formation treated with C-1311 for 60 mins by ESI-MS/UV-vis spectroscopy in presence of 3 mM UDP-GlcUA; conditions: recombinant enzyme, 1 h
[5] = target: T3, UDP-glucuronosyltransferase 1A7 (Homo sapiens, UniProt Q9HAW7); assay: Drug metabolism assessed as human recombinant UGT1A7-mediated compound formation treated with C-1311 for 60 mins by ESI-MS/UV-vis spectroscopy in presence of 3 mM UDP-GlcUA; conditions: recombinant enzyme, 1 h
T3 sequence (Q9HAW7 whole entry): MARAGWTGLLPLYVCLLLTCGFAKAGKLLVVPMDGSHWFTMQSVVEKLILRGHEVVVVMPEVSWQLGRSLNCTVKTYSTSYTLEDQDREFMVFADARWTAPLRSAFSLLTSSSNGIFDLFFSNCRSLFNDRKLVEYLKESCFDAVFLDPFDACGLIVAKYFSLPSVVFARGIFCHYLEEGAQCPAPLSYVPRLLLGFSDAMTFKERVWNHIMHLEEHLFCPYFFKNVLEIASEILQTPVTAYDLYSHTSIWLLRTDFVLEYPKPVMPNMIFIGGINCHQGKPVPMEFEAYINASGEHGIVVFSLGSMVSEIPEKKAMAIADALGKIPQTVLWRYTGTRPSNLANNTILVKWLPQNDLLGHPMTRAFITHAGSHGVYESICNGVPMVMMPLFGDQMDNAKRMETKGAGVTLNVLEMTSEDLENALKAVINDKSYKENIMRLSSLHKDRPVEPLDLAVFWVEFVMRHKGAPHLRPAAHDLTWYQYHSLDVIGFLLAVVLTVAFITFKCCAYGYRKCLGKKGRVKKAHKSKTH

Liver microsome = assay: Drug metabolism in human liver microsomes assessed as metabolite formation treated with C-1311 for 60 mins by ESI-MS/UV-vis spectroscopy in presence of 3 mM UDP-GlcUA; conditions: 1 h
Summary of the method: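 Protein (5 μg UGT1A10 or microsomal) incubated with 0.2 mM substrate and 3 mM UDP-GlcUA, 60 min. HPLC on C18 at 25°C with a 15–80% methanol gradient in 0.05 M ammonium formate pH 3.4 at 1 ml/min. ESI positive-ion MS and UV/Vis spectra taken from the peaks. Glucuronide confirmed by 60 min further treatment with 1000 U E. coli β-glucuronidase.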

Row | Compound | Drug metabolism [1] | Drug metabolism [2] [nmol/min/mg] | Drug metabolism [3] | Drug metabolism [4] | Drug metabolism [5] | Drug metabolism (Liver microsome)
1 | CN(C)CCCNc1ccc2nnn3c4ccc(O)cc4c(=O)c1c23 | metabolite_detected | 0.15 | metabolite_detected |  |  | 
2 | CCN(CC)CCNc1ccc2ncn3c4ccc(O)cc4c(=O)c1c23 [C-1311] |  |  |  | metabolite_detected | metabolite_detected | metabolite_detected
